The list is not random: actives were taken first. Their share in the collection is about 0.57%.
VLA-4 inh: inhibition in a human VLA-4 binding assay. P13612. VLA-4 expressing cells, ligand binding flow cytometry. inhibition, % (about 7 µM as worked out from the volumes in the protocol). 330,000 tested, 0.2% active. AID 2557; in the data active = inhibition above about 50%
p-CIP stab down: compounds decreasing mouse p/CIP protein stability | F442A p/CIP-EGFP cells, EGFP fluorescence, 16 h | 290,000 tested, 0.01% active | decrease of EGFP signal, % at 10 µM;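 active = EGFP signal decrease of at least 30% at 10 µM or well 3 SD below plate mean, unless failing retest; inactive = the rest, including hits failing retest or dose response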
Arr AP2 block: blocks beta-arrestin peptide binding to AP2 adaptin. FITC-arrestin peptide / GST-AP2 beads, flow cytometry; AP2 beta2 appendage carries R879A mutation. inhibition, % at 10 µM. 340,000 tested, 0.31% active. AID 504490;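 active = inhibition above a set limit, near 3 SD of compounds lacking own fluorescence, cut at about 54% in these data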;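 also: plate controls were DMSO wells for no effect and 5 µM unlabelled arrestin peptide for full effect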
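Measured by: flow cytometry, FL1 (488/535 nm); Material: AP2 appendage R879A on GSH beads; Evaluation: percent response; Timing: pre-incubation 12 min, peptide binding 1 h, room temperature; Also added: 50 nM FITC-arrestin peptide; Medium: PBS with 0.05% Tween 20 and 0.1% BSA.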
GASC-1 inh: blocks human GASC-1 demethylase activity; Q9H3R0; GST-JMJD2C(1-420) H3K9me3 demethylation, DELFIA europium; inhibition, % at 2.35 µM; 330,000 tested, 0.069% active; AID 2099;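 active = more than half of a compound's replicate wells show inhibition beyond 50%, single wells judged on their own value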;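 also: signal counts dimethyl H3K9 product captured on neutravidin plate; 0% = median of DMSO wells and 100% = 0.3 times that DMSO median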
Arr-AP2 CP1: inhibitors of human beta-arrestin and AP2 interaction; shares compounds with Arr AP2 block; GST-AP2 beads, FITC arrestin peptide binding, flow cytometry; GST-fused beta2-adaptin appendage, R879A mutant; inhibition, % at 10 µM; 1,300 tested, 2% active; AID 504908;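 active = inhibition above a set limit, roughly 3 SD of non-fluorescent compound noise, cut at about 38% in these data; inactive = inhibition at or below that limit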;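 also: loss of bead fluorescence from 50 nM FITC arrestin peptide bound to appendage; 0% = negative control wells and 100% = excess unlabelled arrestin peptide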
GST-FITC bead: counter-screen for beta-arrestin AP2 inhibitors: GST-GSH bead binding. shares compounds with Arr AP2 block. GST-fluorescein binding to GSH beads, fluorescence. inhibition, % at 10 µM. 1,300 tested, 2% active. AID 588338;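 active = inhibition above 50%, about 3 SD of the inhibition seen with non-fluorescent compounds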;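 also: fluorescein maleimide labelled GST captured on 4 micron glutathione beads; higher means more loss of bead fluorescence from quenching or blocked binding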
An asterisk follows results filed as active; nt = no result shown.

SMILES	VLA-4 inh	p-CIP stab down	Arr AP2 block	GASC-1 inh	Arr-AP2 CP1	GST-FITC bead
CCCCN(CC)c1nc(N)c(C#N)c(CC#N)c1C#N	-4	-12	-3	-2	nt	nt
Cc1cc(NC(=O)CSc2nc(-c3ccco3)cc(C(F)(F)F)n2)n(-c2ccccc2)n1	-4	-6	-43	5	nt	nt
CCOc1ccccc1CN1CCN(Cc2cn(C)nc2-c2ccccc2)CC1CCO (stereo not drawn)	1	-6	54*	-17	7	5
O=C(NCc1ccco1)C1CC(=O)N(c2ccc(Cl)cc2)C1 (stereo not drawn)	6	-6	58*	-13	11	-5
O=C(c1ccc(-c2ccc([N+](=O)[O-])cc2)o1)N1CCN(S(=O)(=O)c2cccs2)CC1	2	nt	65*	4	3	-3
CN(CC(=O)NCCN1CCOCC1)S(=O)(=O)c1ccc(Cl)cc1	-3	nt	-2	6	nt	nt
CCn1c(-c2ccc(OC)c(OC)c2)n[nH]c1=S	-4	-9	2	-1	nt	nt
Cc1ccccc1C(=O)OC(C)C(=O)NCc1ccc2c(c1)OCO2 (stereo not drawn)	15	nt	29	13	nt	nt
Cc1cccn2c(=O)c3cc(C(=O)NC4CCS(=O)(=O)C4)sc3nc12 (stereo not drawn)	-16	-19	-2	19	nt	nt
O=C(Nc1ccc(F)cc1)N(CCCN1CCOCC1)Cc1cc2cc3c(cc2[nH]c1=O)OCCO3	11	-3	12	0	nt	nt
CCn1ncc(C(=O)Nc2ccc(F)cc2)c1C	2	nt	-12	-9	nt	nt
CCOC(=O)C1=C(COC(=O)COc2ccccc2C(C)C)NC(=O)NC1C (stereo not drawn)	nt	nt	61*	nt	12	1
CCn1cc(/C=C(\NC(=O)c2ccc(OC)cc2)C(=O)N2CCN(C)CC2)c2ccccc21	nt	-7	38	0	nt	nt
COc1cc(C(=O)OCCNC(=O)c2ccccc2)cc(OC)c1OC	13	-8	-4	-9	nt	nt
O=C(OC1CCOC1=O)c1cccc(S(=O)(=O)Nc2cccc(Cl)c2)c1 (stereo not drawn)	6	-5	63*	-1	-10	-4
COc1ccccc1CN1CC(C(=O)NCCc2ccc(C)o2)CCC1=O (stereo not drawn)	26	0	37	-1	nt	nt
CC(=O)c1ccc(NC(=O)C2CC2c2ccccc2)cc1 (stereo not drawn)	-5	nt	-8	-3	nt	nt
Cc1cc(C)nc(NS(=O)(=O)c2ccc(NC(=S)NC(=O)c3ccco3)cc2)n1	0	3	58*	1	-5	-5
CCOc1ccc(-c2nc(CSCC(=O)NCc3ccco3)c(C)o2)cc1	6	-9	98*	-5	5	-7
O=C(NCC1CCCO1)c1ccc(-c2ccccc2Cl)o1 (stereo not drawn)	11	nt	62*	0	1	-7
CCOC(=O)C1=C(COC(=O)CCS(=O)(=O)c2ccc(C)cc2)NC(=O)NC1C (stereo not drawn)	nt	nt	13	nt	nt	nt
COc1ccc(NC(=O)CCCCn2c(=O)[nH]c3ccccc3c2=O)cc1	-6	0	5	2	-3	-3
CCOC(=O)CN1C(=O)CN(c2ccc(C)c(C)c2)C1=O	-5	-3	38	0	nt	nt
CCC1=C(CC2NCCc3ccccc32)CC2c3cc(OC)c(OC)cc3CCN2C1 (stereo not drawn)	nt	nt	9	nt	nt	nt
COC(=O)Cc1c(C)c2ccc(O)c(CN3CCCC(C)C3)c2oc1=O (stereo not drawn)	-21	-11	105*	10	-3	-4
SMILES	VLA-4 inh	p-CIP stab down	Arr AP2 block	GASC-1 inh	Arr-AP2 CP1	GST-FITC bead
O=c1[nH]c(CO)nc2c1oc1ccccc12	10	-6	73*	-16	-9	9
Cc1nc2ncnn2c(C)c1CCC(=O)N1CCCCC1	10	-9	1	13	nt	nt
CCOC(=O)C1=C(COC(=O)CCc2ccccc2)NC(=O)NC1C (stereo not drawn)	9	nt	3	4	-7	-2
O=C(CS(=O)(=O)c1ccccc1)NC1CCCCC1	-2	-1	-7	-1	nt	nt
OC(C#Cc1ccccn1)c1cccs1 (stereo not drawn)	16	-4	99*	18	-6	-1
O=C(CCC(=O)N1CCN(S(=O)(=O)c2ccc(Cl)cc2)CC1)NCc1ccccc1	-2	-5	58*	12	10	-1
Cc1ccc2nc(SCC(=O)Nc3ccc(Br)cc3)nc(=O)n2c1	-7	nt	56*	-6	-10	-1
CCCCc1cc(=O)oc2cc(C)cc(OC(C)C(=O)NCc3ccncc3)c12 (stereo not drawn)	28	9	67*	-27	-6	-5
COc1ccc(OC)c(NS(=O)(=O)c2ccc(Cl)nc2)c1	-3	0	-3	3	nt	nt
COCCCNC(CC(=O)Nc1ccc(OC)cc1OC)C(=O)O (stereo not drawn)	4	-5	-4	0	nt	nt
COc1ccc(Cl)cc1NC(=O)COC(=O)C1CCCCC1	7	nt	57*	11	6	-7
O=C(CN(CCCN1CCOCC1)C(=O)Cn1nnc(-c2ccc(F)cc2)n1)NC1CCCCC1	-14	15	-1	1	nt	nt
Cc1ccccc1Nc1cc(C(=O)NCC2CCCO2)c2ccccc2n1 (stereo not drawn)	8	6	12	24	nt	nt
CCOc1ccc(N(CC(=O)Nc2ccc(C)cc2)S(=O)(=O)c2c(C)[nH]c(=O)[nH]c2=O)cc1	12	-11	-4	-3	nt	nt
O=C(CNC(=S)NC(=O)c1ccccc1Br)c1ccccc1	0	-3	102*	-12	27	10
Cc1ccc(C)c(NC(=O)COC(=O)c2cc3ccccc3oc2=O)c1	8	nt	66*	-9	2	5
N#Cc1cc(C(=O)c2ccccc2OCC(=O)Nc2ccccc2)cn(C2CCCCC2)c1=O	-3	7	108*	6	72*	191*
CC(C)CCn1c(=O)c2ccccc2n2c(=S)[nH]nc12	17	3	-5	10	nt	nt
COc1cc(/C=N/NC(=O)c2cccnc2)ccc1OCC(=O)Nc1ccc(C)cc1	-3	-12	91*	7	1	-5
N=C1C(c2nc(-c3ccc(F)cc3)cs2)=C(O)CN1Cc1ccc(Cl)cc1	21	8	-2	2	nt	nt
O=C(Cn1c(=O)[nH]c2ccccc2c1=O)Nc1ccc2c(c1)OCO2	2	-3	-2	5	1	0
Cn1c(=O)c2c(ncn2CC(=O)N2CCN(S(=O)(=O)c3ccccc3)CC2)n(C)c1=O	15	-2	57*	7	-2	-4
COc1cc(/C=C2\N=C(c3ccccc3)OC2=O)ccc1OCc1c(C)no[n+]1[O-]	3	-14	21	-22	nt	nt
O=[N+]([O-])c1cccc(S(=O)(=O)N2CCN(S(=O)(=O)N3CCCCCC3)CC2)c1	-4	-4	18	5	nt	nt
CSCCC(NS(=O)(=O)c1ccccc1F)C(=O)NCC(C)(C)N1CCOCC1 (stereo not drawn)	-1	nt	56*	3	4	1
CCCCOC(=O)CCCN1C(=O)/C(=C2\SC(=S)N(CCCC(=O)OCCCC)C2=O)SC1=S	4	-3	67*	-3	10	4
COc1ccc(NC(=O)c2sc3nc(N4CCOCC4)c4c(c3c2N)CC(C)(C)OC4)cc1	13	-3	-12	-2	nt	nt
